Laboratory results from ChEMBL document CHEMBL6134769, “Discovery of N-substituted-2-oxoindolin benzoylhydrazines as c-MET/SMO modulators in EGFRi-resistant non-small cell lung cancer” (RSC Med Chem, 2025).

Columns and labels:
[1] = target: High affinity nerve growth factor receptor (Homo sapiens) (UniProt P04629); assay: Inhibition of human N-terminal GST-fused TRKA cytoplasmic domain (436 to 790 (end)residues) expressed in baculovirus expression system at 20 uM measured after 1 hr in presence of peptide substrate and ATP by off-chip mobility shift assay relative to control
High affinity nerve growth factor receptor (Homo sapiens), sequence (P04629 33-796 limits assumed): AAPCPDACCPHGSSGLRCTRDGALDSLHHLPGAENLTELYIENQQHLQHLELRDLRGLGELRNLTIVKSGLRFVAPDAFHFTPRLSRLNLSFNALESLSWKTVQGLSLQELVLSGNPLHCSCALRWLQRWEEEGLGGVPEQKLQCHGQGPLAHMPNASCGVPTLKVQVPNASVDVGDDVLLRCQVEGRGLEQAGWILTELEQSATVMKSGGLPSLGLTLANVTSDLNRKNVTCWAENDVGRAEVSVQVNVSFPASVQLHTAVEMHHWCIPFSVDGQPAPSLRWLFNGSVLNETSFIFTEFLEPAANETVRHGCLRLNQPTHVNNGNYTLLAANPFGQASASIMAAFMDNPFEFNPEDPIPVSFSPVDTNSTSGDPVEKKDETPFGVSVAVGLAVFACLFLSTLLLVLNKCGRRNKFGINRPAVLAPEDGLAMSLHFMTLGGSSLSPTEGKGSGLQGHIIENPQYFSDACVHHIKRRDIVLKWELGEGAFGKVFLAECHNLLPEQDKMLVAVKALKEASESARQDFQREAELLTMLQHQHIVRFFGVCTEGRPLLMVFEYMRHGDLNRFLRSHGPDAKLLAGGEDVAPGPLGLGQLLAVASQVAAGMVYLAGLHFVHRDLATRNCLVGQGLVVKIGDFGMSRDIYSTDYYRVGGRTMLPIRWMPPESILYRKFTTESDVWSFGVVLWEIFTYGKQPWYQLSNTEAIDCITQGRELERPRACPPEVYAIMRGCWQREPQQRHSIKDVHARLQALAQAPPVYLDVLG
How it was run: (§1)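 Off-chip mobility shift assay. Product and substrate peptides were separated; activity was taken as P/(P+S). Complete reaction was set as 0% inhibition and enzyme-free background as 100%. Run in triplicate, mean ± SD.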

[2] = target: Platelet-derived growth factor receptor alpha (Homo sapiens) (UniProt P16234); assay: Inhibition of human N-terminal GST-fused PDGFRalpha cytoplasmic domain (550 to 1089 (end)residues) expressed in baculovirus expression system at 20 uM measured after 1 hr in presence of peptide substrate and ATP by off-chip mobility shift assay relative to control; how it was run: as §1
Platelet-derived growth factor receptor alpha (Homo sapiens), sequence (P16234 whole entry, the tested form may be a part): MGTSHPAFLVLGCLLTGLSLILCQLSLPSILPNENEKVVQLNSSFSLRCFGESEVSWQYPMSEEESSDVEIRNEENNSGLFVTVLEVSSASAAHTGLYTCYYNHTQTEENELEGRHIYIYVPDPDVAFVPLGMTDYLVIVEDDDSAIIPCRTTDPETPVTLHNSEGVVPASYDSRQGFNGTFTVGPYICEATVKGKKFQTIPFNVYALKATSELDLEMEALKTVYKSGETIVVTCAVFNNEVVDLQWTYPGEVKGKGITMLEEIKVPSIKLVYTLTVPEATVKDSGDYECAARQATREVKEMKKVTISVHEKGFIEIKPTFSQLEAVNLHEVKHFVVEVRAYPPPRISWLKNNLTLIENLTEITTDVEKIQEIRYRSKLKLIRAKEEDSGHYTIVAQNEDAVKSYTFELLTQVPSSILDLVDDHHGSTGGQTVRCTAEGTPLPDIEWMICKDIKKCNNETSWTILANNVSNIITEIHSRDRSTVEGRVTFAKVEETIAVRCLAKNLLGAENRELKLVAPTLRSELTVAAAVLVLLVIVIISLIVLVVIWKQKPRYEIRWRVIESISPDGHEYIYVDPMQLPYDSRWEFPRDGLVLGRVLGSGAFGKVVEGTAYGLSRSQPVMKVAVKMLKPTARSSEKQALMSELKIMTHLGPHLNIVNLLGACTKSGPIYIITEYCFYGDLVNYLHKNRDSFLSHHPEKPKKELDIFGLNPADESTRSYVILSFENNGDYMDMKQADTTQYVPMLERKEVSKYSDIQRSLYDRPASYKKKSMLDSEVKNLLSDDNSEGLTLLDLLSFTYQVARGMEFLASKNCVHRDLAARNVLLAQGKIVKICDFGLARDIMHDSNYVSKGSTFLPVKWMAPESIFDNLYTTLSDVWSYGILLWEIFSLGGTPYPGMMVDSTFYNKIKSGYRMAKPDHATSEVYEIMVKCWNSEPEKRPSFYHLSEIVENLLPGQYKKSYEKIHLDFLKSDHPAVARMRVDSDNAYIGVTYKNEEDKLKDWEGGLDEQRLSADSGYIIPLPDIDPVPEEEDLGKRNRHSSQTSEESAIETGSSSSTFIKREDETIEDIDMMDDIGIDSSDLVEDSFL

[3] = target: Angiopoietin-1 receptor (Homo sapiens) (UniProt Q02763); assay: Inhibition of human N-terminal GST-fused TIE2 cytoplasmic domain (771 to 1124 (end)residues) expressed in baculovirus expression system at 20 uM measured after 1 hr in presence of peptide substrate and ATP by off-chip mobility shift assay relative to control; how it was run: as §1
Angiopoietin-1 receptor (Homo sapiens), sequence (Q02763 whole entry, the tested form may be a part): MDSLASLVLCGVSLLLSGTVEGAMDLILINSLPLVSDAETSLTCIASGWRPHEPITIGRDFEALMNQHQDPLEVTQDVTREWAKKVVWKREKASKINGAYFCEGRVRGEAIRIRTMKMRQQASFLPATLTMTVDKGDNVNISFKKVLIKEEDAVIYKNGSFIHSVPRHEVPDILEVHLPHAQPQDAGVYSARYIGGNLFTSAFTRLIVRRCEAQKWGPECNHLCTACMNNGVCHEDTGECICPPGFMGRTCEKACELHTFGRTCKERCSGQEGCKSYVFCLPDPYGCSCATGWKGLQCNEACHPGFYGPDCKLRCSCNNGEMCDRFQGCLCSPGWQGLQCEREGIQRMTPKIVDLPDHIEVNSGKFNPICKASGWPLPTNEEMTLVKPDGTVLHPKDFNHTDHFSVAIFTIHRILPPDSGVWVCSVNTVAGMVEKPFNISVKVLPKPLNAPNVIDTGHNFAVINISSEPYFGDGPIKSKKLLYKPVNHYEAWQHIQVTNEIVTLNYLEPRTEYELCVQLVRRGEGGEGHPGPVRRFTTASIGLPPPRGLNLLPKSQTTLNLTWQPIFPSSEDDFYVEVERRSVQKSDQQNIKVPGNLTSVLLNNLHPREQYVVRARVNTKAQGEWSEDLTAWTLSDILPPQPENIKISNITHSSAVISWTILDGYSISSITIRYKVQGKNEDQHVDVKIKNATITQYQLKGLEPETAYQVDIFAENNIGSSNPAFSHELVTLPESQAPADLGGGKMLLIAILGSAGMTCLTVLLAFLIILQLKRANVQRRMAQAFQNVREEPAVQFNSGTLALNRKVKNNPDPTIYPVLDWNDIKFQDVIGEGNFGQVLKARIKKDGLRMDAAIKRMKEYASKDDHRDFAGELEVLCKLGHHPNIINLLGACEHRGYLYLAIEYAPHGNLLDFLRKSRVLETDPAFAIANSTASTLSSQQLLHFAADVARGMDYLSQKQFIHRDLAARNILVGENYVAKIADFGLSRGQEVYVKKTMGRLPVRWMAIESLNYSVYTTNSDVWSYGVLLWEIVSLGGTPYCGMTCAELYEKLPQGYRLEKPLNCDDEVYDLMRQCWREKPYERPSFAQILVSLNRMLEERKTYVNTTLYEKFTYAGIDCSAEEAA

[4] = target: Tyrosine-protein kinase CSK (Homo sapiens) (UniProt P41240); assay: Inhibition of human full-length N-terminal GST-fused CSK (1 to 450 (end)residues) expressed in baculovirus expression system at 20 uM measured after 1 hr in presence of peptide substrate and ATP by off-chip mobility shift assay relative to control; how it was run: as §1
Tyrosine-protein kinase CSK (Homo sapiens), sequence (P41240 2-450 limits assumed): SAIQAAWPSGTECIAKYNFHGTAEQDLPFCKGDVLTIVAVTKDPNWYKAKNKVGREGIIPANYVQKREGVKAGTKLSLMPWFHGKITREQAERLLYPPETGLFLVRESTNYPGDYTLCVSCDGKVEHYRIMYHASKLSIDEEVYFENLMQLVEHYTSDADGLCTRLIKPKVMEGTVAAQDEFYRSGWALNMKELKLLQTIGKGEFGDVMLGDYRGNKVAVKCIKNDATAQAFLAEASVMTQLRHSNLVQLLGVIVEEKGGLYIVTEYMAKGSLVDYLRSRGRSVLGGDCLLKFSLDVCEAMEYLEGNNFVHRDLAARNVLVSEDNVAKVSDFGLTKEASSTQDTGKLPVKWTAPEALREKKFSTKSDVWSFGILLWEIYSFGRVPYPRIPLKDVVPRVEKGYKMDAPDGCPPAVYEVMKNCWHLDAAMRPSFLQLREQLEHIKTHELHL

[5] = target: Insulin-like growth factor 1 receptor (Homo sapiens) (UniProt P08069); assay: Inhibition of human N-terminal GST-fused IGF1R cytoplasmic domain (959 to 1367 (end)residues) expressed in baculovirus expression system at 20 uM measured after 1 hr in presence of peptide substrate and ATP by off-chip mobility shift assay relative to control; how it was run: as §1
Insulin-like growth factor 1 receptor (Homo sapiens), sequence (P08069 31-736 limits assumed): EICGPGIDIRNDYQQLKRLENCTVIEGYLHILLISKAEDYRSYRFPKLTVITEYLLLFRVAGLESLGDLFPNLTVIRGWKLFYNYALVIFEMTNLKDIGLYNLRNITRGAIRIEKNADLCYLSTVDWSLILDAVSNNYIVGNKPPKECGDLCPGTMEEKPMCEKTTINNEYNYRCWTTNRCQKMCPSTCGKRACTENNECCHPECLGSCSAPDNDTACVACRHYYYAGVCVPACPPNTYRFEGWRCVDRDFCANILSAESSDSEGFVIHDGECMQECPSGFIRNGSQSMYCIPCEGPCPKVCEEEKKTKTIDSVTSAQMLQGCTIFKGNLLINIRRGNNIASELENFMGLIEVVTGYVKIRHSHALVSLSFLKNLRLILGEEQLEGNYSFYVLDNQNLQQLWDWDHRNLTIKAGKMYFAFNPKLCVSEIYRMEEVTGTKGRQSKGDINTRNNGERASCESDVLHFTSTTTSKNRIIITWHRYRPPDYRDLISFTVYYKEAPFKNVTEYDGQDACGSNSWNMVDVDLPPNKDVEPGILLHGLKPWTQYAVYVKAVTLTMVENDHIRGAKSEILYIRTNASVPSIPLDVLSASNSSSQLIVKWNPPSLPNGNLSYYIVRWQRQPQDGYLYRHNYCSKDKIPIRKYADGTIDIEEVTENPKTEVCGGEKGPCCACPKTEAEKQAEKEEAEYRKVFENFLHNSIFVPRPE
Insulin-like growth factor 1 receptor (Homo sapiens), sequence (P08069 741-1367 limits assumed): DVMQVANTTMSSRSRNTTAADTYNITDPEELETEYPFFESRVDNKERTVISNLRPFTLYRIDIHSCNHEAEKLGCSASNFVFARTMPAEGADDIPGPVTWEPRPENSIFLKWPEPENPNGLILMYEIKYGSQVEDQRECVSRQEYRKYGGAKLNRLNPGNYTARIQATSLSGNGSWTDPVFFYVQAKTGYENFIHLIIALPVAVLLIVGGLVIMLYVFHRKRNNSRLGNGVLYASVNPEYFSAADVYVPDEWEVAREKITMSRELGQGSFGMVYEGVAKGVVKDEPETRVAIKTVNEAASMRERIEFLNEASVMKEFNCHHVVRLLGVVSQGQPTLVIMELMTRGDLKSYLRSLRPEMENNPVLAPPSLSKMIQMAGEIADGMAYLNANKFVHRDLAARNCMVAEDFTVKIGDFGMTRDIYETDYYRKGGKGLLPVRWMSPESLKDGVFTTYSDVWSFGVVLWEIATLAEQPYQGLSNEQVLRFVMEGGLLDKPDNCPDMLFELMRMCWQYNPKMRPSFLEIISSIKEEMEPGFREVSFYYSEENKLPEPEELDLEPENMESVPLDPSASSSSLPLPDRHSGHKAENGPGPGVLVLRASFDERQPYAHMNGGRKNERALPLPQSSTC

[6] = Induction of apoptosis in human PC9-OR cells assessed as early apoptotic cells at 20 uM measured after 24 hrs by Annexin V-[…]propidium iodide staining based flow cytometry relative to control; format: functional
How it was run: (§2)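 Resistant cells were seeded at 500.000 per dish and treated the next day for 24 h at 20 μM. Cells were harvested, washed in PBS, and stained with annexin V-Alexa 488 and PI, then analysed by flow cytometry. Early apoptotic cells were scored as annexin+/PI−, late apoptotic/necrotic cells as annexin+/PI+.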

[7] = Induction of apoptosis in human HCC827 Gefitinib-resistant (GR) cells assessed as late apoptotic/necrotic cells at 20 uM measured after 24 hrs by Annexin V-[…]propidium iodide staining based flow cytometry relative to control; format: functional, HCC827 Gefitinib-resistant (GR) cell; how it was run: as §2

Row | Structure (SMILES) | inhibition [1] | inhibition [2] | inhibition [3] | inhibition [4] | inhibition [5] | Activity [6] | Activity [7]
1 | Cc1ccc(NC(=O)CN2C(=O)/C(=N\NC(=O)c3cc(Br)ccc3O)c3ccc(Cl)cc32)cc1 | 66.9% | 56.5% | 76.7% | 82.1% | 55.3% | – | –
2 | Cc1ccc(NC(=O)CN2C(=O)/C(=N\NC(=O)c3cc(Br)ccc3O)c3ccccc32)cc1 | 80% | 76.2% | 93.1% | 93.5% | 80.2% | 75.5% | 96.2%
3 | O=C(CN1C(=O)/C(=N\NC(=O)c2cc(Br)ccc2O)c2c(Br)cccc21)Nc1ccc([N+](=O)[O-])cc1 | 65.9% | 63.3% | 89.5% | 82.9% | 66% | – | –
4 | Cc1ccc(NC(=O)CN2C(=O)/C(=N\NC(=O)c3cc(Br)ccc3O)c3ccc(Br)cc32)cc1 | 64.3% | 56.7% | 76.7% | 86.1% | 54% | 57.5% | 90.8%
